We go through seven compounds from ChEMBL document CHEMBL5532760, “Synergy between the clavanins as a weapon against multidrug-resistant Enterobacter cloacae” (2024).

Assay [1] relates to Enterobacter cloacae. Description: Antibacterial activity against Enterobacter cloacae 0136 at pH 7.4 incubated for 18 to 20 hrs by broth microdilution method. Type of assay: functional. The note with it: time 18-20 hrs. The method in brief:
(§1)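 E. cloacae AR#0136 grown at 37 °C with shaking at 234 rpm to mid-log (OD600 0.4–0.6) in MHB. For pH 5.5 the medium was adjusted with 0.1 M HCl before autoclaving; the pH 7.4 medium was not adjusted. Peptides were twofold serially diluted; final inoculum 5×10^5 CFU/mL; 37 °C for 18–20 h. MIC taken as the lowest concentration with no visible growth.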
For orientation: Dilution methods test growth across graded concentrations, often in twofold steps.

Assay [2] deals with Enterobacter cloacae. The assay can be described thus: Antibacterial activity against Enterobacter cloacae 0136 at pH 5.5 incubated for 18 to 20 hrs by broth microdilution method. To be noted: time 18-20 hrs. Type of assay: functional. The method in brief:
as §1

≈ marks a conversion by molar mass, not a printed value. Where “and” joins values, the source holds several entries; their conditions need not be identical. Equal values may be shown once. Where a SMILES comes first, the peptide text is derived from it. [ ]: non-standard residue; d: D form. Dopa = N[C@@H](Cc1ccc(O)c(O)c1)C(=O)O

Usually MIC stands for the lowest concentration found to suppress growth. Low readings indicate a more susceptible organism, high ones a less susceptible organism. As to H-VFQFLGRIIHHVGNFVHGFSHVF-NH2, the MIC was > 128 µM and 344 µg/mL in assay [1]; 128 µM and 344 µg/mL in assay [2].

On to H-LFKLLGKIIHHVGNFVHGFSHVF-NH2, for which the MIC in assay [1] was > 128 µM and 368 µg/mL; in assay [2], 8 µM and 23 µg/mL.

Consider `CC[C@H](C)[C@H](NC(=O)[C@H](CCCCN)NC(=O)CNC(=O)[C@H](CC(C)C)NC(=O)[C@H](CC(C)C)NC(=O)[C@H](Cc1cnc[nH]1)NC(=O)[C@H](Cc1ccccc1)NC(=O)[C@@H](N)C(C)C)C(=O)N[C@H](C(=O)N[C@@H](Cc1cnc[nH]1)C(=O)N[C@@H](Cc1cnc[nH]1)C(=O)N[C@H](C(=O)NCC(=O)N[C@@H](CC(N)=O)C(=O)N[C@@H](Cc1ccccc1)C(=O)N[C@H](C(=O)N[C@@H](Cc1ccc(O)c(O)c1)C(=O)NCC(=O)N[C@@H](Cc1ccccc1)C(=O)N[C@@H](CO)C(=O)N[C@@H](Cc1cnc[nH]1)C(=O)N[C@H](C(=O)N[C@@H](Cc1ccccc1)C(=O)O)C(C)C)C(C)C)C(C)C)[C@@H](C)CC`, for which the MIC in assay [1] was > 128 µM and 372 µg/mL; in assay [2] it was 46 µg/mL (≈ 17.1 µM).

Turning to H-GIGKFLHSAKKFGKAFVGEIMNS-NH2, the MIC was 4 µM and 4.9 µg/mL in assay [1]; 4 µM and 4.9 µg/mL in assay [2].

H-VFQFLGKIIHHVGNFVHGFSHVF-NH2: the MIC in assay [1] was > 128 µM and 341 µg/mL; in assay [2] it was > 128 µM and 341 µg/mL.

`CC[C@H](C)[C@H](NC(=O)[C@H](CCCNC(=N)N)NC(=O)CNC(=O)[C@H](CC(C)C)NC(=O)[C@H](CC(C)C)NC(=O)[C@H](CCCCN)NC(=O)[C@H](Cc1ccccc1)NC(=O)[C@H](C)N)C(=O)N[C@H](C(=O)N[C@@H](Cc1cnc[nH]1)C(=O)N[C@@H](Cc1cnc[nH]1)C(=O)N[C@H](C(=O)NCC(=O)N[C@@H](CC(N)=O)C(=O)N[C@@H](Cc1ccccc1)C(=O)N[C@H](C(=O)N[C@@H](Cc1ccc(O)c(O)c1)C(=O)NCC(=O)N[C@@H](Cc1ccccc1)C(=O)N[C@@H](CO)C(=O)N[C@@H](Cc1cnc[nH]1)C(=O)N[C@H](C(=O)N[C@@H](Cc1ccccc1)C(=O)O)C(C)C)C(C)C)C(C)C)[C@@H](C)CC` (H-AFKLLGRIIHHVGNFV[Dopa]GFSHVF-OH): the MIC in assay [1] is > 128 µM and 371 µg/mL; in assay [2], 8 µM and 23 µg/mL.

As to H-FLRFIGSVIHGIGHLVHHIGVAL-NH2, the MIC in assay [1] was found to be 348 µg/mL; in assay [2], 11 µg/mL.
